Reference: PMC12010439 (Cell, 2024)

Experiments:
[1] = tested on: eight cell lines representing different cancer types; assay: Drug response viability assay; format: cell-based; details: 48 h
[2] = tested on: HT29 colon cancer cell line xenografts; assay: HT29 colon cancer cell line xenograft treated with alvespimycin; format: in vivo, BALB/c nude mice; details: alvespimycin 50 mg/kg intraperitoneally daily, N = 9
Outline: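 Female BALB/c nude mice, 4–6 weeks old, received 5×10^6 HT29 cells in 100 μL PBS subcutaneously in the dorsal flank. On day 0 they were randomised to vehicle (2% DMSO in PBS) or test compound at 50 mg/kg i.p. daily, N = 9 per group, and sacrificed 7 days later. Tumours were measured by caliper every 1–3 days; volume = (width)2 × length × 0.52; mean ± sd.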

UCEC tumors = details: cited from earlier work
[3] = tested on: T cells of HLA-A*02 healthy donors; assay: IFN-γ ELISpot assay; format: cell-based, human
[4] = CD8+ T cell cultures of donor US1 with HLA-A*02:11, peptide 12.5 μg/mL, about 16 hrs (BCM)
[5] = donor CN1 with HLA-A*02:01, peptide 10 μg/mL, 20h co-culture (Fudan)

## CO[C@H]1/C=C\C=C(/C)C(=O)NC2=CC(=O)C(NCCN(C)C)=C(C[C@@H](C)C[C@H](OC)[C@H](O)[C@@H](C)/C=C(\C)[C@@H]1OC(N)=O)C2=O [alvespimycin]
[1]
  IC50: < 1000 nM
[2]
  tumor regression: began to induce tumor regression after seven days of treatment

## COc1cccc2c1C(=O)c1c(O)c3c(c(O)c1C2=O)C[C@@](O)(C(=O)CO)C[C@@H]3O[C@H]1C[C@H](N)[C@H](O)[C@H](C)O1 [doxorubicin]
UCEC tumors; unselected UCEC patients
  overall response rate: 16%

## O=C1c2c(O)ccc(O)c2C(=O)c2c(NCCNCCO)ccc(NCCNCCO)c21 [mitoxantrone]
UCEC tumors; UCEC tumors among unselected patients
  clinical activity: lack clinical activity

## C=CCNC1=C2C[C@@H](C)C[C@H](OC)[C@H](O)[C@@H](C)/C=C(\C)[C@H](OC(N)=O)[C@@H](OC)/C=C\C=C(/C)C(=O)NC(=CC1=O)C2=O [tanespimycin]
[1]
  IC50: < 1000 nM

## CILESLFRAV [PEP4]
[3]; [4]
  T cell reactivity, IFN-γ ELISpot: strong reactivity

## FSYAWPFYNPV [PEP28]
[3]; [5]
  T cell reactivity, IFN-γ ELISpot: strong reactivity

## MMGLYDGMEHL [PEP17]
[3]; [4]
  T cell reactivity, IFN-γ ELISpot: strong reactivity

## YLVERQLQEI [PEP40]
[3]; [5]
  T cell reactivity, IFN-γ ELISpot: strong reactivity
